Source: PubChem BioAssay
Hits are enriched below; roughly 3.9% of the tested compounds scored in any of these assays.
STAT3 act – activators of IL-6 induced STAT3 signaling. U3A cells, IL-6 STAT3-luciferase reporter, luminescence; 100% = signal with IL-6 EC80 alone. activation (% of control), % at 5.6 µM. hit rate 0.91% among 190,000. AID 871;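 active = activation above the screen-wide mean of compound activation plus 3 SD, cut at about 130% in these data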
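Material: human STAT1-deficient U3A cells with stable STAT3-luciferase reporter / Probe or stimulus: IL-6 stimulus at 33 ng/mL final / Schedule: 1 h compound pre-exposure, 6 h IL-6 stimulation, 37 °C / Technique: luminescence / Read-out basis: percent of IL-6-only median luminescence / Control set: IL-6-only high control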
STAT1 blocker – reduces IFN-gamma driven STAT1 reporter signal. NIH 3T3 STAT1-luciferase reporter, luminescence. hit rate 0.35% among 200,000. inhibition, % at 5.5 µM;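 active = inhibition above a set limit, the mean inhibition across all tested compounds plus 3 SD, cut at about 34% in these data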
APP 5'UTR act – activates APP 5'UTR luciferase reporter; SH-SY5Y APP 5'UTR luciferase reporter, luminescence; zero percent = DMSO vehicle wells; activation, % at 2 µM; hit rate 1% among 190,000;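 active = activation above a set limit, based on mean plus 3 SD of controls, cut at about 140% in these data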
NF-kB neuron act – raises NF-kB expression in human neuronal cells. fold change at 12.5 µM. hit rate 1.6% among 190,000. NF-kB reporter expression; hits give high values; in the data active = fold change above about 3.3
STAT1 act – increases IFN-gamma driven STAT1 reporter signal; activation (% of control), % at 5.5 µM; hit rate 2.6% among 200,000; NIH 3T3 STAT1-luciferase reporter, luminescence; 100% = IFN-gamma alone, no compound; AID 932;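 active = activation above the screen-wide mean activation plus 3 SD, cut at about 130% in these data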
Pf gamet viab – inhibitors of late stage P. falciparum gametocyte viability. P. falciparum stage V gametocytes, ATP luminescence, 24 h. inhibition, % at 10.9 µM. hit rate 0.065% among 150,000. AID 743093;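 active = inhibition above the mean plus 3 SD of compounds within the control limits, set per campaign, cut at about 38% in these data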
Large screens that a line does not name were inactive.

CCOC(=O)Cn1cncc1-c1ccc([N+](=O)[O-])cc1	STAT1 act 129.6
Cc1ccc(-c2nn(C)c(=O)c3ccccc23)cc1CNC(=O)NC1CCCCC1	none (no result: STAT3 act, STAT1 blocker, APP 5'UTR act, NF-kB neuron act, STAT1 act)
CCCCOc1ccc(-c2cnc3ccccc3n2)cc1	NF-kB neuron act 3.6, STAT1 act 149 (no result: APP 5'UTR act)
O=C1c2ccccc2S(=O)(=O)N1CC1CC(c2ccccc2)=NO1 (stereo not given)	STAT1 act 131.5 (no result: Pf gamet viab)
COC(=O)c1ccc(NC(=O)CCN2CCN(Cc3ccccc3)CC2)cc1	none (no result: Pf gamet viab)
Cc1ccnc(Nc2nc3ccccc3o2)n1	APP 5'UTR act 140.1 (no result: Pf gamet viab)
N/C(=N\OC(=O)c1cc(Cl)ccc1Cl)c1ccncc1	STAT1 act 141
Cc1ccnc(NC(=O)c2ccc3c(c2)OCO3)c1	APP 5'UTR act 206, NF-kB neuron act 4.2 (no result: Pf gamet viab)
CC(=O)c1sc(N/N=C2\CC3CC2C(C)C3(C)C)nc1C (stereo not given)	STAT1 act 131.0
Cc1ccc(C(=O)Oc2oc(-c3ccccc3)nc2C=Nc2ccc(N(C)C)cc2)cc1	APP 5'UTR act 145.9, STAT1 act 149.0
O=C1C=C(c2ccc3c(c2)oc2ccccc23)C[C@@H](c2ccc3c(c2)OCO3)C1	none (no result: STAT3 act, STAT1 blocker, APP 5'UTR act, NF-kB neuron act, STAT1 act)
COc1cccc2cc(-c3cn4cccc(C)c4n3)c(=O)oc12	STAT1 act 136.0 (no result: NF-kB neuron act, Pf gamet viab)
Cc1ccc(NC(=O)C2Cc3ccccc3C(=O)O2)cc1 (stereo not given)	STAT1 act 135
O=c1[nH]c(N/N=C\c2ccc3c(c2)OCO3)nc2ccccc12	APP 5'UTR act 205, NF-kB neuron act 4.4, STAT1 act 140
Cc1cc(C)n2nc(SCC(=O)c3c(N)n(CC(C)C)c(=O)n(C)c3=O)nc2n1	none
Cc1ccc(-c2nnc(N)o2)cc1	none
Cc1c(C(c2cccc(Br)c2)c2c(C)n(C)n(-c3ccccc3)c2=O)c(=O)n(-c2ccccc2)n1C	none (no result: STAT3 act, STAT1 blocker, APP 5'UTR act, NF-kB neuron act, STAT1 act)
O=C(Nc1ccc(Cl)cc1)C1=Cc2ccccc2OC1	APP 5'UTR act 210, NF-kB neuron act 9.2, STAT1 act 143 (no result: Pf gamet viab)
Cc1csc(NC(=O)c2ccc(OCC3CCCO3)cc2)n1 (stereo not given)	STAT1 blocker 60, APP 5'UTR act 160, NF-kB neuron act 4.8 (no result: Pf gamet viab)
CC1CCN(C(=O)C2CCC(C)(C(=O)O)C2(C)C)CC1 (stereo not given)	none (no result: Pf gamet viab)
O=C(Nc1ccccc1)C1=C[C@@H](c2ccc(Br)cc2)C[C@@H](OCCCCO)O1	STAT1 act 129.1 (no result: STAT3 act)
Cc1cc(C(=O)Cn2nc(C(=O)O)c3ccccc3c2=O)c(C)n1CCc1ccc(F)cc1	none (no result: STAT3 act, STAT1 blocker, APP 5'UTR act, NF-kB neuron act, STAT1 act)
Cc1ccc2nc(SCC(=O)N3CCN(c4ccccc4)CC3)[nH]c2c1	none (no result: STAT3 act, STAT1 blocker, APP 5'UTR act, NF-kB neuron act, STAT1 act)
COc1cccc(-c2nnc3n2N=C(c2cc(OC)ccc2OC)CS3)c1	none
CCCc1ccc(OCc2nc(-c3ccc(NC(=O)c4cccs4)cc3)no2)cc1	none (no result: Pf gamet viab)
CC(=O)NCCOc1ccc2oc3ccccc3c2c1	STAT1 act 130
CC(=O)Nc1ccc(NC(=O)c2ccc(Cl)nc2)cc1	none (no result: STAT3 act, STAT1 blocker, APP 5'UTR act, NF-kB neuron act, STAT1 act)
CCOc1ccc(NC(=O)c2nsc(Cl)c2Cl)cc1	APP 5'UTR act 234, NF-kB neuron act 6.4, STAT1 act 150
Cn1cc(C(=O)Nc2ccc(F)c(Cl)c2)cn1	none
Cc1ccc2oc(-c3ccco3)nc2c1	STAT1 act 138 (no result: Pf gamet viab)
CSCCC(NS(=O)(=O)/C=C/c1ccccc1)C(=O)O (stereo not given)	none
c1ccc(-c2csc(Nc3ccc4c(c3)OCCO4)n2)cc1	APP 5'UTR act 187, NF-kB neuron act 4.8, STAT1 act 139 (no result: Pf gamet viab)
Cn1c(O)c(/C=C2\C=Nc3ccccc32)sc1=Nc1ccc(C(=O)O)cc1	none (no result: STAT3 act, STAT1 blocker, APP 5'UTR act, NF-kB neuron act, STAT1 act)
Cc1c([N+](=O)[O-])c(C/C=N/O)nn1C	none (no result: STAT3 act, STAT1 blocker, APP 5'UTR act, NF-kB neuron act, STAT1 act)
C#CCSc1nnc(-c2ccc(OC)cc2)o1	STAT1 act 134.2 (no result: Pf gamet viab)
Cc1cc(C)n(CC(O)COc2ccccc2Br)n1 (stereo not given)	none (no result: STAT3 act, STAT1 blocker, APP 5'UTR act, NF-kB neuron act, STAT1 act)
Cc1ccc(OCC(=O)Oc2ccc(C)c(C)c2)cc1	none (no result: STAT3 act, STAT1 blocker, APP 5'UTR act, NF-kB neuron act, STAT1 act)
Cn1c(SCC(=O)N2CCCCC2)nc2c([nH]c3ccccc32)c1=O	none (no result: Pf gamet viab)
Cc1cc(C)nc(Nc2cccc(C(F)(F)F)c2)n1	none (no result: STAT3 act, STAT1 blocker, APP 5'UTR act, NF-kB neuron act, STAT1 act)
Cn1c(C(C#N)C(=O)Cc2cccc3ccccc23)nc2ccccc21 (stereo not given)	none (no result: Pf gamet viab)
CCOC(=O)c1sc(=NC(=O)c2ccco2)n(C)c1C	STAT3 act 143, STAT1 act 129
Cc1noc(C)c1-c1csc(N2CCC(C(N)=O)CC2)n1	none (no result: STAT3 act, STAT1 blocker, APP 5'UTR act, NF-kB neuron act, STAT1 act)
CCCc1ccc(OCc2nc(-c3ccc(NC(=O)c4ccco4)cc3)no2)cc1	STAT1 act 133 (no result: Pf gamet viab)
COc1cc(/C=N/NC(=O)c2ccc(-c3ccccc3)cc2)cc(OC)c1OC	STAT3 act 134 (no result: Pf gamet viab)
COc1ccc(Nc2cccc(Cl)c2)c(C(=O)O)c1	NF-kB neuron act 3.6
CCCCOc1ccc(-c2ncc(Cl)cn2)cc1	NF-kB neuron act 3.7
O=C(O)CC1c2ccccc2CCN1S(=O)(=O)c1cccs1 (stereo not given)	none (no result: STAT3 act, STAT1 blocker, APP 5'UTR act, NF-kB neuron act, STAT1 act)
O=c1c2cc(-c3ccccc3)sc2ncn1/N=C/c1ccco1	STAT1 act 129 (no result: Pf gamet viab)
Cc1ccc(-c2nc3cc(N)ccc3o2)cc1	NF-kB neuron act 5.4
c1ccc(-c2nccc(-c3ccco3)n2)nc1	none
O=C(OCc1csc(-c2ccccc2)n1)c1ccc(O)cc1	STAT1 act 149.7
COc1ccc(N2C(=O)C3CCCN3C2c2ccccc2OC)cc1 (stereo not given)	none (no result: Pf gamet viab)
Cc1cccc(/C(N)=N/OC(=O)c2ccc(F)cc2)c1	STAT1 act 140 (no result: Pf gamet viab)
CN(C)S(=O)(=O)c1ccc(NC(=O)c2ccccn2)cc1	none
O=C(CSc1nnc2ccccn12)N1CCc2ccccc21	STAT1 act 134.6
COc1cccc2cc(-c3nnc(-c4ccccc4)o3)c(=O)oc12	APP 5'UTR act 137.7
O=C(CCNc1n[nH]c(=O)[nH]c1=O)N/N=C/c1ccc(C(F)(F)F)cc1	none
Cc1ccc(NC(=O)c2cccs2)cc1	STAT1 act 131
Cc1cccc(C)c1NC(=O)C1c2cccc[n+]2CC(=O)N1Cc1cccs1 (stereo not given)	none
CCOc1ccc(-c2ccc(SCc3ccccn3)nn2)cc1	STAT1 act 129
COc1ccc2c(c1OC)C(=O)N(c1ccccn1)C2	STAT1 act 149 (no result: Pf gamet viab)
CCc1cc2c(=O)n(CC(C)C)cnc2s1	none
CCCSc1nnc(CSc2nc(C)cc(C)n2)n1C	none (no result: NF-kB neuron act, Pf gamet viab)
O=C(NC(=S)Nc1nc2ccccc2s1)c1ccco1	STAT3 act 146, APP 5'UTR act 143, STAT1 act 130
COC(=O)C1=C(NC(=O)c2ccc(C)c(C)c2)CCS1	STAT3 act 134
CSc1sc(-c2n[nH]c(=S)n2C)c2c1C=CCC2	none (no result: STAT3 act, STAT1 blocker, APP 5'UTR act, NF-kB neuron act, STAT1 act)
CC1=C(c2ccccc2)C(=S)NC(C)(C)C1	none (no result: STAT3 act, STAT1 blocker, APP 5'UTR act, NF-kB neuron act, STAT1 act)
COc1ccc(NC(=O)CSc2nc3c([nH]c4ccccc43)c(=O)n2C)cc1	STAT3 act 135 (no result: Pf gamet viab)
Cc1ccc2nc(SCC(=O)N3CCOCC3)[nH]c2c1	STAT1 act 131.7 (no result: Pf gamet viab)
Cc1ccnc(N2C(=O)c3ccccc3C2Nc2cccc(C)c2C)c1 (stereo not given)	none (no result: Pf gamet viab)
O=c1oc(-c2ccco2)nc2ccccc12	none (no result: Pf gamet viab)
Nc1ccc2nc(CCCCc3nc4ccccc4[nH]3)[nH]c2c1	none (no result: STAT3 act, STAT1 blocker, APP 5'UTR act, NF-kB neuron act, STAT1 act)
O=C(c1ccccc1[N+](=O)[O-])n1cnc2ccccc21	none
COc1ccc(N2CCN(C(=O)CCNC(=O)Cn3ccc4ccccc4c3=O)CC2)cc1	none
